According to ChEMBL document CHEMBL1909521, “A class of novel N-(1-methyl-β-carboline-3-carbonyl)-N'-(aminoacid-acyl)-hydrazines: aromatization leaded design, synthesis, in vitro anti-platelet aggregation/in vivo anti-thrombotic evaluation and 3D QSAR analysis” (Eur J Med Chem, 2011):
Counter-ions that a name gives are not always drawn.

Columns and labels:
[1] = Antiaggregatory activity in pig platelets assessed as inhibition of platelet-activating factor-induced platelet aggregation after 5 mins; assay type: functional, cell-based; conditions: Sus scrofa
How it was run: (§1)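 Pig blood (6 pigs) was spun at 1000 rpm for 10 min to give PRP, then 1500 rpm for 10 min to give PPP. PRP was adjusted to 2×10^8 platelets/ml with autologous PPP. Compound (final 100 µM to 0.001 µM, diluted in NS) or NS was added before agonist: ADP 10 µM, AA 350 µM or PAF 0.1 µM final. Aggregation was read optically at 37 °C for 5 min, in sixplicate. IC50 came from the concentration–inhibition curve.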

[2] = Antiaggregatory activity in pig platelets assessed as inhibition of adenosine diphosphate-induced platelet aggregation after 5 mins; assay type: functional, cell-based; conditions: Sus scrofa; how it was run: as §1
[3] = Antiaggregatory activity in pig platelets assessed as inhibition of arachidonic acid-induced platelet aggregation after 5 mins; assay type: functional, cell-based; conditions: Sus scrofa; how it was run: as §1
[4] = tested on: Rattus norvegicus; assay: Antithrombotic activity in Wister rat assessed as reduction of thrombus weight at 1 nmol/kg, po (reference value: 31.87 +/- 1.71 mg); assay type: functional
[5] = tested on: Rattus norvegicus; assay: Antithrombotic activity in Wister rat assessed as reduction of thrombus weight at 160 to 165 umol/kg, po (reference value: 31.87 +/- 1.71 mg); assay type: functional
[6] = tested on: Rattus norvegicus; assay: Antithrombotic activity in Wister rat assessed as reduction of thrombus weight at 10 nmol/kg, po (reference value: 31.87 +/- 1.71 mg); assay type: functional
[7] = tested on: Rattus norvegicus; assay: Antithrombotic activity in Wister rat assessed as reduction of thrombus weight at 10 nmol/kg, po (reference value: 28.21 +/- 1.11 mg); assay type: functional
[8] = Antiplatelet activity in rabbit platelets assessed as inhibition of collagen-induced platelet aggregation; assay type: functional, cell-based; conditions: Oryctolagus cuniculus
[9] = tested on: Rattus norvegicus; assay: Antithrombotic activity in Wister rat assessed as reduction of thrombus weight at 0.1 nmol/kg, po (reference value: 31.87 +/- 1.71 mg); assay type: functional
[10] = tested on: Rattus norvegicus; assay: Antithrombotic activity in Wister rat assessed as reduction of thrombus weight at 0.01 nmol/kg, po (reference value: 31.87 +/- 1.71 mg); assay type: functional
[11] = tested on: Rattus norvegicus; assay: Antithrombotic activity in po dosed Wister rat assessed as reduction of thrombus weight; assay type: functional, organism-based

Row | SMILES | IC50 [1] [µM] | IC50 [2] [µM] | IC50 [3] [µM] | Activity [4] [mg] | Activity [5] [mg] | Activity [6] [mg] | Activity [7] [mg] | IC50 [8] [µM] | Activity [9] [mg] | Activity [10] [mg] | Activity [11]
1 | Cc1nc(C(=O)NNC(=O)[C@@H](N)Cc2cnc[nH]2)cc2c1[nH]c1ccccc12 | 42.5 | 25.7 | 0.2 | 18.1 |  |  |  |  |  |  | 
2 | CC(=O)Oc1ccccc1C(=O)O [ASPIRIN] |  |  |  |  | 18.86 |  |  |  |  |  | 
3 | Cc1nc(C(=O)NNC(=O)CN)cc2c1[nH]c1ccccc12 | 52.9 | 53.3 | 5.2 | 23.7 |  |  |  |  |  |  | 
4 | Cc1nc(C(=O)NNC(=O)[C@@H]2CCCN2)cc2c1[nH]c1ccccc12 | 44.5 | 48.7 | 5.8 | 24.37 |  |  |  |  |  |  | 
5 | Cc1nc(C(=O)NNC(=O)[C@H](CC(C)C)NC(=O)OC(C)(C)C)cc2c1[nH]c1ccccc12 | 1.2 | 31.6 | 3.2 |  |  | 23.8 | 21.06 |  |  |  | 
6 | Cc1nc(C(=O)NNC(=O)[C@H](CCC(=O)OCc2ccccc2)NC(=O)OC(C)(C)C)cc2c1[nH]c1ccccc12 | 362 | 524 | 6.3 |  |  | 22.2 | 19.65 |  |  |  | 
7 | Cc1nc(C(=O)NNC(=O)[C@@H](N)CC(C)C)cc2c1[nH]c1ccccc12 | 1.1 | 23 | 8.2 | 24.49 |  |  |  |  |  |  | 
8 | CSCC[C@H](N)C(=O)NNC(=O)c1cc2c([nH]c3ccccc32)c(C)n1 | 13.4 | 58.9 | 4.7 | 23.43 |  |  |  |  |  |  | 
9 | Cc1nc(C(=O)NNC(=O)[C@H](Cc2ccc(O)cc2)NC(=O)OC(C)(C)C)cc2c1[nH]c1ccccc12 | 12.7 | 152 | 13 |  |  | 23.73 | 21 |  |  |  | 
10 | Cc1nc(C(=O)NNC(=O)[C@@H](N)CC(N)=O)cc2c1[nH]c1ccccc12 | 39.7 | 65.8 | 6.2 | 23.97 |  |  |  |  |  |  | 
11 | Cc1nccc2c1[nH]c1cc(O)ccc12 [HARMOL HYDROCHLORIDE] |  |  |  |  |  |  |  | 130 |  |  | 
12 | Cc1nc(C(=O)NNC(=O)[C@H](CC(N)=O)NC(=O)OC(C)(C)C)cc2c1[nH]c1ccccc12 | 507 | 609 | 19.7 |  |  | 24.14 | 21.36 |  |  |  | 
13 | Cc1nc(C(=O)NNC(=O)[C@@H](N)[C@@H](C)O)cc2c1[nH]c1ccccc12 | 20.9 | 24.8 | 5.2 | 23.65 |  |  |  |  |  |  | 
14 | Cc1nc(C(=O)NNC(=O)[C@@H](N)CC(=O)OCc2ccccc2)cc2c1[nH]c1ccccc12 | 52.9 | 81.7 | 3.7 | 23.23 |  |  |  |  |  |  | 
15 | Cc1nc(C(=O)NNC(=O)[C@H](C)NC(=O)OC(C)(C)C)cc2c1[nH]c1ccccc12 | 162 | 118 | 20 |  |  | 22.67 | 20.06 |  |  |  | 
16 | Cc1nc(C(=O)NNC(=O)[C@@H](N)CCC(=O)OCc2ccccc2)cc2c1[nH]c1ccccc12 | 64.3 | 58.9 | 2.3 | 18.8 |  |  |  |  |  |  | 
17 | Cc1nc(C(=O)NNC(=O)CNC(=O)OC(C)(C)C)cc2c1[nH]c1ccccc12 | 348 | 722 | 20.7 |  |  | 26.83 | 23.74 |  |  |  | 
18 | CC[C@H](C)[C@H](NC(=O)OC(C)(C)C)C(=O)NNC(=O)c1cc2c([nH]c3ccccc32)c(C)n1 | 1.4 | 51.1 | 2.4 |  |  | 23.3 | 20.62 |  |  |  | 
19 | COc1ccc2c3c([nH]c2c1)C(C)=NCC3 [HARMALINE] |  |  |  |  |  |  |  | 130 |  |  | 
20 | Cc1nc(C(=O)NNC(=O)[C@H](C)N)cc2c1[nH]c1ccccc12 | 47.4 | 58.9 | 6.7 | 24.39 |  |  |  |  |  |  | 

Row | SMILES | IC50 [1] [µM] | IC50 [2] [µM] | IC50 [3] [µM] | Activity [4] [mg] | Activity [5] [mg] | Activity [6] [mg] | Activity [7] [mg] | IC50 [8] [µM] | Activity [9] [mg] | Activity [10] [mg] | Activity [11]
21 | Cc1nc(C(=O)NNC(=O)[C@@H](N)Cc2ccc(O)cc2)cc2c1[nH]c1ccccc12 | 37.4 | 74.6 | 1.7 | 18.56 |  |  |  |  |  |  | 
22 | Cc1nc(C(=O)NNC(=O)[C@@H](N)CO)cc2c1[nH]c1ccccc12 | 52.9 | 50.9 | 9 | 24.78 |  |  |  |  |  |  | 
23 | Cc1nc(C(=O)NNC(=O)[C@@H](NC(=O)OC(C)(C)C)[C@@H](C)O)cc2c1[nH]c1ccccc12 | 31.9 | 531 | 4.7 |  |  | 22.87 | 20.24 |  |  |  | 
24 | COc1ccc2c(c1)[nH]c1c(C)nccc12 [HARMINE] |  |  |  |  |  |  |  | 130 |  |  | 
25 | Cc1nc(C(=O)NNC(=O)[C@H](Cc2c[nH]c3ccccc23)NC(=O)OC(C)(C)C)cc2c1[nH]c1ccccc12 | 4.3 | 21.7 | 0.6 |  |  | 21.52 | 19.04 |  |  |  | 
26 | Cc1nc(C(=O)NNC(=O)[C@H](CCCCNC(=O)OC(C)(C)C)NC(=O)OC(C)(C)C)cc2c1[nH]c1ccccc12 | 106 | 321 | 3.4 |  |  | 22.32 | 19.75 |  |  |  | 
27 | Cc1nc(C(=O)NNC(=O)[C@@H](N)CCCCN)cc2c1[nH]c1ccccc12 | 52.9 | 58.9 | 4.1 | 23.3 |  |  |  |  |  |  | 
28 | Cc1nc(C(=O)NNC(=O)[C@@H]2CCCN2C(=O)OC(C)(C)C)cc2c1[nH]c1ccccc12 | 134 | 166 | 20.6 |  |  | 23.04 | 20.39 |  |  |  | 
29 | CC[C@H](C)[C@H](N)C(=O)NNC(=O)c1cc2c([nH]c3ccccc32)c(C)n1 | 5.6 | 74 | 3.6 | 23.12 |  |  |  |  |  |  | 
30 | CSCC[C@H](NC(=O)OC(C)(C)C)C(=O)NNC(=O)c1cc2c([nH]c3ccccc32)c(C)n1 | 52.9 | 417 | 21.7 |  |  | 20.96 | 18.55 |  |  |  | 
31 | Cc1nc(C(=O)NNC(=O)[C@@H](N)C(C)C)cc2c1[nH]c1ccccc12 | 2 | 20.8 | 0.3 | 18.3 |  |  |  |  | 23.8 | 27.12 | Dose-dependent effect
32 | Cc1nccc2c1[nH]c1ccccc12 [HARMAN] |  |  |  |  |  |  |  | 130 |  |  | 
33 | c1ccc2c(c1)[nH]c1cnccc12 [NORHARMANE] |  |  |  |  |  |  |  | 130 |  |  | 
34 | Cc1nc(C(=O)NNC(=O)[C@@H](N)Cc2c[nH]c3ccccc23)cc2c1[nH]c1ccccc12 | 19.3 | 28.9 | 8.7 | 24.56 |  |  |  |  |  |  | 
35 | Cc1nc(C(=O)NNC(=O)[C@H](CO)NC(=O)OC(C)(C)C)cc2c1[nH]c1ccccc12 | 119 | 276 | 19.9 |  |  | 21.1 | 18.67 |  |  |  | 
36 | CC1=NCCc2c1[nH]c1cc(O)ccc21 [HARMALOL] |  |  |  |  |  |  |  | 130 |  |  | 
37 | Cc1nc(C(=O)NNC(=O)[C@H](CC(=O)OCc2ccccc2)NC(=O)OC(C)(C)C)cc2c1[nH]c1ccccc12 | 196 | 117 | 5.2 |  |  | 21.44 | 18.97 |  |  |  | 
38 | Cc1nc(C(=O)NNC(=O)[C@H](Cc2cn(C(=O)OC(C)(C)C)cn2)NC(=O)OC(C)(C)C)cc2c1[nH]c1ccccc12 | 7.7 | 94.6 | 4.8 |  |  | 21.32 | 18.87 |  |  |  | 
39 | Cc1nc(C(=O)NN)cc2c1[nH]c1ccccc12 | 92.8 | 110 | 32.9 |  |  | 26.66 |  |  |  |  | 
40 | Cc1nc(C(=O)NNC(=O)[C@@H](NC(=O)OC(C)(C)C)C(C)C)cc2c1[nH]c1ccccc12 | 50 | 156 | 3.7 |  |  | 24.01 | 24.01 |  |  |  | 
